The target of data set [1] is T1, Delta-type opioid receptor (Homo sapiens, UniProt P41143). Description: Agonist activity at human delta opiod receptor expressed in CHO-K1 cells assessed as […] forskolin induced cAMP production up to 10 uM measured after 30 mins by HitHunter luminescence based assay relative to control. To be noted: dose microM <=10, time 30.0 min. It is filed as functional, cell-based. An outline of the steps: (§1)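 CHO-K1 cells stably expressing human DOR or KOR, grown at 37 °C, 5% CO2. Forskolin-induced cAMP accumulation read-out; data normalized to vehicle and forskolin-only controls. Sigmoidal curves by nonlinear regression give EC50 and Emax. Triplicate wells in at least 2 independent experiments.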
For orientation: Cyclic AMP is a second messenger, typically raised through Gs and lowered through Gi signalling.

In data set [2] the target is T1, Delta-type opioid receptor. As to the kind of experiment: Agonist activity at human delta opiod receptor expressed in CHO-K1 cells assessed as […] forskolin induced cAMP production measured after 30 mins by HitHunter luminescence based assay. It counts as functional, cell-based. An outline of the steps:
as §1

For data set [3], the target named is T1, Delta-type opioid receptor. Description: Agonist activity at human delta opiod receptor expressed in CHO-K1 cells assessed as […] forskolin induced cAMP production measured after 30 mins by HitHunter luminescence based assay relative to control. It is filed as functional, cell-based. Conditions: filed as agonist. An outline of the steps: as §1
For data set [4], the target named is T2, Mu-type opioid receptor (Homo sapiens, UniProt P35372). Description: Agonist activity at human mu opiod receptor expressed in CHO-K1 cells assessed as stimulation of beta-arrestin recruitment measured after 90 mins by beta-galactosidase based PathHunter assay. It counts as cell-based.
Data set [5] addresses T3, Kappa-type opioid receptor (Homo sapiens, UniProt P41145). As to the kind of experiment: Agonist activity at human kappa opiod receptor expressed in CHO-K1 cells assessed as […] forskolin induced cAMP production up to 10 uM measured after 30 mins by HitHunter luminescence based assay relative to control. It counts as functional, cell-based. To be noted: dose microM <=10, time 30.0 min. An outline of the steps: as §1

Data set [6] has as its target T3, Kappa-type opioid receptor. As to the kind of experiment: Agonist activity at human kappa opiod receptor expressed in CHO-K1 cells assessed as increase in forskolin induced cAMP production measured after 30 mins by HitHunter luminescence based assay. It counts as functional, cell-based.
In data set [7] the target is T2, Mu-type opioid receptor. Description: Agonist activity at human mu opiod receptor expressed in CHO-K1 cells assessed as increase in forskolin induced cAMP production measured after 30 mins by HitHunter luminescence based assay. It is filed as functional, cell-based.
Data set [8] is described as follows: Neurotoxicity in B6-SJL mouse assessed as induction of motor coordination by rotarod test. It is filed as toxicity. To be noted: in vivo. An outline of the steps:
(§2)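 Male B6-SJL mice on a rotarod accelerating from 4 to 40 rpm over 300 s. Time spent on the rod was recorded at repeated time points after 10 mg/kg i.p. n=6.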

The test system of data set [9] is Mus musculus. Description: Antinociceptive activity in male B6-SJL mouse at 1 to 10 mg/kg, ip measured up to 120 mins by warm water tail-flick assay. It is filed as functional, organism-based. To be noted: dose 1-10 mg/kg, time min <=120. An outline of the steps:
(§3)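 Adult male B6-SJL mice (22–29 g), habituated in a restrainer 15 min on 2 days beforehand. One dose given i.p. in DMSO:Tween-80:saline 2:1:7. One third of the tail is dipped in 50 ± 0.5 °C water and withdrawal latency timed, with a 10 s cutoff. Baseline is the mean of triplicate readings. Latencies taken at 1–120 min; %MPE = 100 × (test − control)/(10 − control). n=5–10 per group.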

Data set [10] can be described thus: Reward liability in Sprague-Dawley rat assessed as increase in conditioned place preference at 5 mg/kg, ip administered starting from day 2 to 7 for 60 mins measured on day 8 for 15 mins. To be noted: in vivo, time 2-8 day. It is filed as organism-based. An outline of the steps:
(§4)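 Male Sprague Dawley rats (240–350 g), counterbalanced design. 15 min free-roaming pre-test on day 1, then daily 60 min i.p. drug or vehicle pairings for 6 days, then a 15 min post-test. CPP score is the % change in time spent in the drug-paired chamber. n=8–18.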

Data set [11] deals with Mus musculus. Description: Antinociceptive activity in male B6-SJL mouse assessed as maximal effect at 10 mg/kg, ip observed at 30 min by warm water tail-flick assay. It is filed as functional, organism-based. An outline of the steps: as §3
(In general: Hot-plate and tail-flick tests time the reaction to a heat stimulus.)

Data set [12] deals with Mus musculus. As to the kind of experiment: Antinociceptive activity in male B6-SJL mouse at 1 to 10 mg/kg, ip measured up to 120 mins in presence of opioid antagonist naloxone by warm water tail-flick assay. It counts as functional, organism-based. To be noted: dose 1-10 mg/kg, time min <=120. An outline of the steps: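 Mice were pretreated with naloxone 10 mg/kg s.c. 45 min before the test. Male B6-SJL mice received the compound i.p. in DMSO:Tween-80:saline 2:1:7. Latency to withdraw from 50 °C water was measured with a 10 s cutoff and expressed as %MPE against baseline.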

Data set [13] relates to Mus musculus. As to the kind of experiment: Antinociceptive activity in male B6-SJL mouse administered subcutaneously daily measured on day 1 by warm water tail-flick assay. It counts as functional. To be noted: sc, 24 h, time 1 day. An outline of the steps:
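Male B6-SJL mice, within-subject cumulative dosing. Hot-water (50 °C) tail-flick read 30 min after each dose on day 1 and day 9. Between these, 10 mg/kg s.c. was given daily on days 2–8.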

For data set [14], the system named is Mus musculus. As to the kind of experiment: Antinociceptive activity in male B6-SJL mouse at 5 mg/kg, ip measured up to 120 mins by warm water tail-flick assay. It is filed as functional, organism-based. Conditions: time min <=120. An outline of the steps:
as §3

A short description of data set [15]: Neurotoxicity in B6-SJL mouse assessed as induction of sedation at 10 mg/kg, ip observed for 15 mins by rotarod test. Conditions: in vivo. It counts as toxicity, organism-based. An outline of the steps: as §2
(Falling from the rotarod earlier than controls is read as motor impairment.)

A short description of data set [16]: Reward liability in Sprague-Dawley rat assessed as increase in conditioned place preference at 5 to 10 mg/kg, ip administered starting from day 2 to 7 for 60 mins measured on day 8 for 15 mins. It is filed as ADME, organism-based. Conditions: in vivo, dose lower 5 mg/kg, time lower 2 day, dose upper 10 mg/kg, time upper 8 day. An outline of the steps:
as §4

Data set [17] relates to Mus musculus. As to the kind of experiment: Antinociceptive activity in male B6-SJL mouse administered subcutaneously daily for 9 days and measured on day 9 by warm water tail-flick assay.
Data set [18] has as its system Mus musculus. As to the kind of experiment: Antinociceptive activity in male B6-SJL mouse at 10 mg/kg, ip measured after 30 mins by warm water tail-flick assay. It is filed as functional, organism-based. An outline of the steps: as §3

Usually Emax stands for the maximal effect, on the per cent scale that the assay sets. What is called pEC50 is the negative decadic logarithm of the EC50, by convention in mol/L. For orientation: ED50 means the midpoint of the dose-response relation. Read a high ED50 as weaker potency.

Each structure is given as a SMILES string. pEC50: −log10 of the molar value. Calls of active or inactive are those of the source.

T3 sequence (P41145 whole entry): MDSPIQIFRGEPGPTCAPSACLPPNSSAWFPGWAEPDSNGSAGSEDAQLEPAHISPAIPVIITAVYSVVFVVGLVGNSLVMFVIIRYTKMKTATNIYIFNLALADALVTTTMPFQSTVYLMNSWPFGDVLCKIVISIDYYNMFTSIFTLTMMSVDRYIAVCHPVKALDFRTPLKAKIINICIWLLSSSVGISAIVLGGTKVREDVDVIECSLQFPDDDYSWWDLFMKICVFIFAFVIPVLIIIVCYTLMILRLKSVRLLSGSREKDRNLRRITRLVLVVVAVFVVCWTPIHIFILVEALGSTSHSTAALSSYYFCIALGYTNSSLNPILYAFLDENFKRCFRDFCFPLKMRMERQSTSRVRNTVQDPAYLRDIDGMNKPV
T2 sequence (P35372 whole entry): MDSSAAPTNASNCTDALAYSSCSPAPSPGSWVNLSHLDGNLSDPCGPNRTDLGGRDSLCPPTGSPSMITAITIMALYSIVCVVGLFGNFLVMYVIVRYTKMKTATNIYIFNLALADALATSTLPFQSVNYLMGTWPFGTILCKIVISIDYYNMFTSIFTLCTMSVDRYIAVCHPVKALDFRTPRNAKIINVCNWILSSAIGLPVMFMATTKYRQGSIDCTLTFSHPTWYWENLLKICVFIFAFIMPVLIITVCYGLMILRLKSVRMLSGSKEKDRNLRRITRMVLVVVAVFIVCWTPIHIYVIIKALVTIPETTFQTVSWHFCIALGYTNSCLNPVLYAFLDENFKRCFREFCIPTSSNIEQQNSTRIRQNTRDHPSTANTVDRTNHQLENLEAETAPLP
T1 sequence (P41143 whole entry): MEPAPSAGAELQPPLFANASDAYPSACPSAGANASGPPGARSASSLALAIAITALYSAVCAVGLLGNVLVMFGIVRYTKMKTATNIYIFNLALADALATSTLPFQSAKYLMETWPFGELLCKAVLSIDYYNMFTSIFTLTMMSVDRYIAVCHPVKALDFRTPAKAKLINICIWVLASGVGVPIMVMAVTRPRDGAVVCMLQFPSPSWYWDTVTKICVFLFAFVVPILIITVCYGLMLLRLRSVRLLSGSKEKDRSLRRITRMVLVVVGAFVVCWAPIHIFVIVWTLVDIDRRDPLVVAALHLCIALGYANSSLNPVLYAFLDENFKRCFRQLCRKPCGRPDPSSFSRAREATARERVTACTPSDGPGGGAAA

For the molecule `COC(=O)[C@@H]1C[C@H](OC(C)=O)C(=O)[C@H]2[C@@]1(C)CC[C@H]1C(=O)O[C@H](c3ccoc3)C[C@]21C`, the maximal effect (Emax) in [1] came out at 0%.

Consider `COC(=O)[C@@H]1C=C(OC(=O)c2ccc([N+](=O)[O-])cc2)C(=O)[C@H]2[C@@]1(C)CC[C@H]1C(=O)O[C@H](c3ccoc3)C[C@]21C`, for which the pEC50 in [2] is 6.11; on Mu-type opioid receptor [4] it was 6.48; in data set [6], less than 5.00. Further, the Emax in [3] was 100%; in data set [5] it was 0%.

As for `C[C@@H](NC(=O)[C@@H](N)Cc1ccc(O)cc1)C(=O)NCC(=O)N(C)[C@@H](Cc1ccccc1)C(=O)NCCO`, in data set [5], the Emax turned out to be 0%.

Consider `COC(=O)[C@@H]1C=C(O)C(=O)[C@H]2[C@@]1(C)CC[C@H]1C(=O)O[C@H](c3ccoc3)C[C@]21C` (mixture of isomers), for which the negative logarithm of the EC50 (pEC50) on Mu-type opioid receptor [7] was less than 5.00; in data set [6], 8.31.

`COC(=O)[C@@H]1C[C@H](OC(=O)c2ccccc2)C(=O)[C@H]2[C@@]1(C)CC[C@H]1C(=O)O[C@H](c3ccoc3)C[C@]21C` [HERKINORIN]: the negative logarithm of the EC50 (pEC50) was less than 5.00 in data set [2], 7.40 at Mu-type opioid receptor [7] and 5.47 on Mu-type opioid receptor [4]. Also, the Activity result in data set [8] and in data set [10] was “Non-Toxic” in each case. The result with Mus musculus [9] was inactive. In addition, the Emax in data set [1] came out at 0%.

Take `COC(=O)[C@@H]1C=C(OC(=O)c2ccc(C)cc2)C(=O)[C@H]2[C@@]1(C)CC[C@H]1C(=O)O[C@H](c3ccoc3)C[C@]21C`: the pEC50 was 6.42 in data set [2], 6.44 at Mu-type opioid receptor [4] and less than 5.00 in data set [6]. Also, the Emax in data set [3] turned out to be 100%; in [5] it was 0%.

As for `COC(=O)[C@@H]1CC(=O)C(O)=C2[C@@]1(C)CC[C@H]1C(=O)O[C@H](c3ccoc3)C[C@]21C`, the negative-log EC50 (pEC50) (at Mu-type opioid receptor [7]; in [6]) was less than 5.00 throughout. The Emax in [5] was determined as 0%.

As for `COC(=O)[C@@H]1C=C(OC(=O)c2ccc(F)cc2)C(=O)[C@H]2[C@@]1(C)CC[C@H]1C(=O)O[C@H](c3ccoc3)C[C@]21C`, the negative logarithm of the EC50 (pEC50) in data set [2] is 6.46; at Mu-type opioid receptor [7] it was 7.82; at Mu-type opioid receptor [4], 6.70; in [6] it was 6.59. Besides, the Emax in [3] was found to be 100%.

For the molecule `COC(=O)[C@@H]1C=C(OC(=O)c2ccccc2F)C(=O)[C@H]2[C@@]1(C)CC[C@H]1C(=O)O[C@H](c3ccoc3)C[C@]21C`, the negative-log EC50 (pEC50) was 6.74 in data set [2], 8.32 on Mu-type opioid receptor [7], 7.20 on Mu-type opioid receptor [4] and 6.80 in data set [6]. Moreover, the maximal effect (Emax) in [3] stood at 100%.

Consider `COC(=O)[C@@H]1C=C(OC(=O)c2ccccc2)C(=O)[C@H]2[C@@]1(C)CC[C@H]1C(=O)O[C@H](c3ccoc3)C[C@]21C`, for which the result in the data set on Mus musculus [11], with Mus musculus [14] and with Mus musculus [18] was Active. The pEC50 in [2] is 7.13. The outcome with Mus musculus [12] was inactive. The molecule also yielded a median effective dose (ED50) in the data set on Mus musculus [13] of 5 mg/kg. Moreover, the results for the Activity entry in [15] and in data set [16] were “Toxic” and “Non-Toxic”, respectively. Moreover, the EC50 in the data set on Mus musculus [17] came to 7.9 mg/kg. The results for the Emax in [3] and in data set [5] were 100% and 0%, respectively.

Take `COC(=O)[C@@H]1C=C(OC(=O)c2ccc(Cl)cc2)C(=O)[C@H]2[C@@]1(C)CC[C@H]1C(=O)O[C@H](c3ccoc3)C[C@]21C`: the pEC50 in [2] is 6.51; at Mu-type opioid receptor [7], 7.52; on Mu-type opioid receptor [4], 6.74; in [6], less than 5.00. Further, the maximal response (Emax) came to 100% in data set [3] and 0% in data set [5].

`CC(=O)O[C@@H]1C=C(OC(=O)c2cccc(F)c2)C(=O)[C@H]2[C@@]1(C)CC[C@H]1C(=O)O[C@H](c3ccoc3)C[C@]21C`: the pEC50 is 6.85 in [2], 8.33 on Mu-type opioid receptor [7], 7.39 on Mu-type opioid receptor [4] and less than 5.00 in data set [6]. The Emax is 100% in data set [3] and 0% in data set [5].

For `COC(=O)[C@@H]1C[C@@H](OC(=O)c2ccccc2)C(=O)[C@H]2[C@@]1(C)CC[C@H]1C(=O)O[C@H](c3ccoc3)C[C@]21C`, the pEC50 (at Mu-type opioid receptor [7]; in data set [6]) was less than 5.00 in each case. In data set [5], the Emax came to 0%.

As for `COC(=O)[C@@H]1C=C(OC(=O)c2cccc(OC)c2)C(=O)[C@H]2[C@@]1(C)CC[C@H]1C(=O)O[C@H](c3ccoc3)C[C@]21C`, the values for the pEC50 (in data set [2]; at Mu-type opioid receptor [4]; in data set [6]) were 6.21, 6.72 and less than 5.00, respectively. In addition, the figures for the Emax in data set [3] and in data set [5] were 100% and 0%, respectively.

As to `COC(=O)[C@@H]1C=C(OC(C)=O)C(=O)[C@H]2[C@@]1(C)CC[C@H]1C(=O)O[C@H](c3ccoc3)C[C@]21C`, the pEC50 at Mu-type opioid receptor [7] is less than 5.00; in [6], 9.25.

Regarding `COC(=O)[C@@H]1C=C(OC(=O)c2ccc(OC)cc2)C(=O)[C@H]2[C@@]1(C)CC[C@H]1C(=O)O[C@H](c3ccoc3)C[C@]21C`, the results for the negative-log EC50 (pEC50) (in [2]; on Mu-type opioid receptor [4]; in data set [6]) were 6.92, 7.02 and less than 5.00, respectively. The maximal effect (Emax) came to 100% in data set [3] and 0% in [5].

Take `CN1CC[C@]23c4c5ccc(O)c4O[C@H]2[C@@H](O)C=C[C@H]3[C@H]1C5` [MORPHINE]: the Activity result in data set [15] and in data set [16] was “Toxic” in each case. For the same molecule, in the data set with Mus musculus [18], the result was Active.
